Test [1] is described as follows: Antiproliferative activity against human MIAPaCa2 cells after 48 hrs by SRB assay. The class given is functional. The conditions noted are these: MIA PaCa-2, 48 h. The procedure, abridged: (§1)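 SRB assay in ATCC-sourced cells grown in DMEM with 10% FBS and penicillin/streptomycin at 37 °C, 5% CO2. Cells were plated at densities set by doubling time and incubated 24 h before dosing. Compounds (DMSO 10 mM stock diluted in medium) were tested at 0.01, 0.1, 1, 10 and 100 µM with 48 h continuous exposure. Cells were fixed in cold 10% TCA and stained with 0.057% SRB; OD was read at 510 nm. GI50 was derived from time-zero, control and test absorbances and reported as the mean of three independent experiments.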
(The SRB assay estimates cell density from bound dye.)

Test [2] is described as follows: Antiproliferative activity against human MCF7 cells after 48 hrs by SRB assay. The conditions noted are these: MCF7, 48 h. The class given is functional. Summed up: as §1
Test [3] is described as follows: Antiproliferative activity against human HeLa cells after 48 hrs by SRB assay. The class given is functional. Summed up:
as §1

The test system of test [4] is MCF7. Kind of test: Induction of apoptosis in human MCF7 cells assessed as viable cells at 100 nM after 48 hrs by Annexin V FITC/propidium iodide-based FACS analysis (reference value: 93.1 %). The conditions noted are these: MCF7, 48 h, read-out: Activity. It counts as functional. In general terms: In flow cytometry, cells or beads pass a laser one at a time.
The subject of test [5] is MCF7. Kind of test: Induction of apoptosis in human MCF7 cells assessed as early apoptotic cells at 100 nM after 48 hrs by Annexin V FITC/propidium iodide-based FACS analysis (reference value: 2.4 %). It counts as functional.
In test [6] the test system is MCF7. Kind of test: Induction of apoptosis in human MCF7 cells assessed as late apoptotic cells at 100 nM after 48 hrs by Annexin V FITC/propidium iodide-based FACS analysis (reference value: 4.2 %). It counts as functional.
The subject of test [7] is MCF7. Kind of test: Induction of apoptosis in human MCF7 cells assessed as necrotic cells at 100 nM after 48 hrs by Annexin V FITC/propidium iodide-based FACS analysis (reference value: 0.4 %). It counts as functional.
In test [8] the test system is MCF7. The test is described as follows: Induction of apoptosis in human MCF7 cells after 48 hrs by Annexin V FITC/propidium iodide-based FACS analysis. It counts as functional, cell-based.
Test [9] is described as follows: Downregulation of CDK1 in human MCF7 cells at 50 to 100 nM after 48 hrs by Western blot analysis. It counts as functional, cell-based. The procedure, abridged: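 MCF-7 cells were treated 48 h at 50 or 100 nM and lysed in RIPA buffer. Lysate (50 µg per lane) was resolved on 10% SDS-PAGE and transferred to PVDF. Membranes were BSA-blocked, probed with primary antibody for 24 h and detected by chemiluminescence, with β-actin as loading control.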
In general terms: A western blot detects proteins with antibodies after separation by electrophoresis.

Test [10] can be described thus: Cell cycle arrest in human MCF7 cells assessed as accumulation at G2/M phase after 48 hrs by propidium iodide-staining based FACS analysis. The class given is functional. Summed up:
(§2)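 MCF-7 cells were incubated 48 h with compound at 50 or 100 nM; nocodazole 100 nM was the reference. Untreated and treated cells were harvested, washed in PBS, fixed in ice-cold 70% ethanol, stained with propidium iodide and analysed by flow cytometry for cell-cycle phase distribution.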

Test [11] in a line: Cell cycle arrest in human MCF7 cells assessed as reduction in DNA content at G0/G1 phase at 50 to 100 nM after 48 hrs by propidium iodide-staining based FACS analysis. It counts as functional. The procedure, abridged: as §2
For test [12], the system named is MCF7. The test is described as follows: Induction of apoptosis in human MCF7 cells assessed as chromatin condensation at 50 to 100 nM after 48 hrs by Hoechst 33242-staining based fluorescence microscopic analysis. The class given is functional, cell-based. The procedure, abridged:
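MCF-7 cells were seeded at 1×10^5 cells/mL, exposed to compound at 50 or 100 nM, with DMSO vehicle as control. They were fixed in 4% paraformaldehyde for 10 min at 4 °C and stained with Hoechst 33242 (2 µg/mL) for 10 min at room temperature. Nuclear morphology was imaged by fluorescence microscopy in random fields.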

Test [13] deals with MCF7. Kind of test: Induction of apoptosis in human MCF7 cells assessed as reduction in mitochondrial membrane potential at 50 to 100 nM after 48 hrs by rhodamine 123-staining based fluorescence microscopic analysis. It counts as functional, cell-based. Summed up:
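MCF-7 cells were plated at 1×10^5 cells/mL and allowed to adhere overnight, then treated at 50 or 100 nM. After PBS washes they were loaded with rhodamine 123 (5 µg/ml) for 30 min in the dark at 37 °C. Loss of green fluorescence was assessed by fluorescence microscopy.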

For test [14], the system named is MCF7. The test is described as follows: Induction of apoptosis in human MCF7 cells assessed as intracellular ROS generation at 100 nM after 48 hrs by carboxy-DCFDA staining based fluorescence microscopic analysis. It counts as functional, cell-based. Summed up:
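MCF-7 cells were plated at 1×10^5 cells/mL, adhered overnight and treated at 50 or 100 nM. Methods and legend state 24 h treatment; the results text states 48 h. Cells were PBS-washed, fixed in 4% paraformaldehyde and exposed to carboxy-DCFDA for 30 min in the dark at room temperature. DCF fluorescence was assessed by fluorescence microscopy.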

Test [15] deals with MCF7. The test is described as follows: Induction of apoptosis in human MCF7 cells assessed as viable cells at 50 nM after 48 hrs by Annexin V FITC/propidium iodide-based FACS analysis (reference value: 93.1 %). To be noted: MCF7, 48 h, read-out: Activity. It counts as functional.
Test [16] deals with MCF7. The test is described as follows: Induction of apoptosis in human MCF7 cells assessed as early apoptotic cells at 50 nM after 48 hrs by Annexin V FITC/propidium iodide-based FACS analysis (reference value: 2.4 %). It counts as functional.
The test system of test [17] is MCF7. The test is described as follows: Induction of apoptosis in human MCF7 cells assessed as late apoptotic cells at 50 nM after 48 hrs by Annexin V FITC/propidium iodide-based FACS analysis (reference value: 4.2 %). It counts as functional.
The subject of test [18] is MCF7. Kind of test: Induction of apoptosis in human MCF7 cells assessed as necrotic cells at 50 nM after 48 hrs by Annexin V FITC/propidium iodide-based FACS analysis (reference value: 0.4 %). It counts as functional.

SMILES strings stand for the structures. The source made the active and inactive calls. No cut-off for these calls is given here. Bounds are passed on as bounds.

As to `COC(=O)Nc1nc2cc(C(=O)c3cccs3)ccc2[nH]1` [NOCODAZOLE], the figures for the GI50 in test [1], in test [2] and in test [3] were 950 nM, 940 nM and 810 nM, respectively. Further, the viability at 0.1 µM in the test with MCF7 [4] worked out at 70.5%. Further, the Activity was 7.6% in the test with MCF7 [5], 20.3% in the test with MCF7 [6], 1.6% in the test on MCF7 [7] and “Dose-dependent effect” in the test on MCF7 [8].
For the compound `O=C(NCc1cn(Cc2ccc(Cl)cc2)nn1)c1cn(-c2ccccc2)nc1-c1ccc(F)cc1`, the result (in test [9]; in test [11]; with MCF7 [12]; in the test on MCF7 [13]; with MCF7 [14]) was Active. The Activity entry in [10] was “Dose-dependent effect”; with MCF7 [16], 5.2%; in the test on MCF7 [17] it was 10.3%; in the test with MCF7 [18] it was 0.7%; with MCF7 [5], 8.2%; in the test with MCF7 [6], 20.5%. The Activity was 2% with MCF7 [7] and “Dose-dependent effect” with MCF7 [8]. Further, the values for the GI50 in test [1], in [2] and in test [3] were 280 nM, 130 nM and 210 nM, respectively. Further, the viability at 0.05 µM in the test with MCF7 [15] was 83.8%. In addition, the viability at 0.1 µM with MCF7 [4] turned out to be 69.3%.
Regarding `COc1cc(Cn2cc(CNC(=O)c3cn(-c4ccccc4)nc3-c3ccc(Cl)cc3)nn2)cc(OC)c1`, the result (in test [9]; in test [11]; in the test with MCF7 [12]; in the test on MCF7 [13]; in the test on MCF7 [14]) was Active. Besides, the Activity entry was “Dose-dependent effect” in test [10]; 5.6% with MCF7 [16]; 10.2% with MCF7 [17]; 0.9% with MCF7 [18]; 7.8% in the test on MCF7 [5]; 28.6% with MCF7 [6]. Also, the Activity was 2.2% in the test on MCF7 [7] and “Dose-dependent effect” with MCF7 [8]. The GI50 in test [1] amounted to 340 nM; in [2] it was 150 nM; in [3] it was 730 nM. In addition, the viability at 0.05 µM with MCF7 [15] is 83.2%. Besides, the viability at 0.1 µM with MCF7 [4] is 61.4%.
In the case of `COc1ccc(-c2nn(-c3ccccc3)cc2C(=O)NCc2cn(Cc3cc(OC)c(OC)c(OC)c3)nn2)cc1`, the results for the GI50 in [1], in test [2] and in [3] were 31600 nM, 7600 nM and 1700 nM, respectively.
For `COc1ccc(-c2nn(-c3ccccc3)cc2C(=O)NCc2cn(Cc3ccc(C(F)(F)F)cc3)nn2)cc1` the same measures were above 100000 nM, above 100000 nM and 6200 nM.
For `COc1ccc(-c2nn(-c3ccccc3)cc2C(=O)NCc2cn(Cc3ccc(Cl)cc3)nn2)cc1` the same measures were 26300 nM, 2900 nM and 6400 nM.
For `O=C(NCc1cn(Cc2ccc(Cl)cc2)nn1)c1cn(-c2ccccc2)nc1-c1ccc(Cl)cc1` the same measures were 410 nM, 28800 nM and 470 nM.
For the compound `COc1ccc(-c2nn(-c3ccccc3)cc2C(=O)NCc2cn(Cc3ccc(F)cc3)nn2)cc1`, the GI50 was determined as 24100 nM in test [1], 460 nM in test [2] and 500 nM in test [3].
Take `COc1cc(Cn2cc(CNC(=O)c3cn(-c4ccccc4)nc3-c3ccccc3)nn2)cc(OC)c1`: the GI50 worked out at 190 nM in test [1], 2400 nM in [2] and 12200 nM in test [3].
For `COc1ccc(Cn2cc(CNC(=O)c3cn(-c4ccccc4)nc3-c3ccccc3)nn2)cc1`, the 50% growth inhibitory concentration (GI50) in test [1] was 10200 nM; in [2], above 100000 nM; in [3], 6900 nM.

What is called GI50 is the concentration giving 50% growth inhibition. A higher GI50 goes with less potent growth inhibition.

The record behind these values is ChEMBL document CHEMBL3865795, “Design, synthesis and biological evaluation of N-((1-benzyl-1H-1,2,3-triazol-4-yl)methyl)-1,3-diphenyl-1H-pyrazole-4-carboxamides as CDK1/Cdc2 inhibitors” (2016).
